In assay [1] the target is T1, Bifunctional epoxide hydrolase 2 (Homo sapiens, UniProt P34913).
T1 sequence (P34913 whole entry): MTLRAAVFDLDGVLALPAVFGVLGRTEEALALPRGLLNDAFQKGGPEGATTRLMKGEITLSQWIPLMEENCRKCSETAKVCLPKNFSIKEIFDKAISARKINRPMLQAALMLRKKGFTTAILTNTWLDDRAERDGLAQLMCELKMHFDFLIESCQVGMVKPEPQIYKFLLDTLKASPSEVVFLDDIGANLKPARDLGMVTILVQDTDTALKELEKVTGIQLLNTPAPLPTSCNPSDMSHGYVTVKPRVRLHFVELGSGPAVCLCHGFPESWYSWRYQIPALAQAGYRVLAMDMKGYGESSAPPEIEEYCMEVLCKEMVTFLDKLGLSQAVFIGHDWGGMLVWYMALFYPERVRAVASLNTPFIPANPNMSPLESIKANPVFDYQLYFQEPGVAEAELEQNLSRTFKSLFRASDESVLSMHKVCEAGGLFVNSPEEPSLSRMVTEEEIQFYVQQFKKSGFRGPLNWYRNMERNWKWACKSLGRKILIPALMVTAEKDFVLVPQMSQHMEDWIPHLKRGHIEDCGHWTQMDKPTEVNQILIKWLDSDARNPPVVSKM
The assay can be described thus: Inhibition of soluble epoxide hydrolase (unknown origin) using 14,15-EET as substrate incubated for 20 mins by LC-MS/MS analysis.

Assay [2] concerns the target T2, Epoxide hydrolase 1 (Homo sapiens) (UniProt P07099).
T2 sequence (whole entry): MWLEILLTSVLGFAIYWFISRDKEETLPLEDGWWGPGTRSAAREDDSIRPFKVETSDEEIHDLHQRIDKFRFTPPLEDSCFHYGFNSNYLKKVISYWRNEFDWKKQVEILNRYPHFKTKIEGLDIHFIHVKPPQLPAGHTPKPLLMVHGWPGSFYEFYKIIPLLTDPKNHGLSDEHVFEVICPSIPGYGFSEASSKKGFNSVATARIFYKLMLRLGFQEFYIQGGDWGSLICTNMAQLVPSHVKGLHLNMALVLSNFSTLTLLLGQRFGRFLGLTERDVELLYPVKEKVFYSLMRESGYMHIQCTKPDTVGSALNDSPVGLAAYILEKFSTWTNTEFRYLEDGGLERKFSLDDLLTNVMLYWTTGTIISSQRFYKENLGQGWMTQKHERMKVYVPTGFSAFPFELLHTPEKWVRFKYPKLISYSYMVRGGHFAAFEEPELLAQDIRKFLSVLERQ
The experiment in a line: Inhibition of microsomal epoxide hydrolase in pooled human liver microsomes assessed as enzyme activity using styrene oxide as substrate at 10 uM incubated for 10 mins by UV-HPLC analysis relative to control. On the set-up: scale not given: the % may be the effect or the level left. Summed up: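 Pooled human liver microsomes (0.2 mg/mL) incubated with styrene oxide (25 μM) and 10 μM test compound in 0.1 M Tris-HCl pH 9.0 at 37°C for 10 min; quenched with n-hexane, centrifuged, supernatant analysed by UV-HPLC (C18, 30°C, 40% methanol). Activity from styrene glycol formed, as percentage of control; valpromide positive control.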

The record followed here is ChEMBL document CHEMBL3808295, “Discovery of enantioselectivity of urea inhibitors of soluble epoxide hydrolase” (Eur J Med Chem, 2016).

Regarding `O=C(NCCCc1ccccc1)N[C@H]1CCc2ccccc21`, the concentration for half-maximal inhibition (IC50) in assay [1] amounted to 65 nM. Also, the Activity in assay [2] was 112%.
In assay [1], `CC[C@H](C)NC(=O)NCCCc1ccccc1` had an IC50 of 63 nM. Further, the Activity in assay [2] came to 101%.
For `O=C(NCCCc1ccccc1)N1CCC[C@H]1c1ccccc1` the same measures were 332 nM and 99.8%.
Compound `O=C(NCCCc1ccccc1)N1CCC[C@@H]1c1ccccc1` gave an IC50 in assay [1] of 1510 nM. Also, the Activity in assay [2] worked out at 101%.
As for `O=C(NCCCc1ccccc1)N[C@@H]1CCc2ccccc21`, the IC50 in assay [1] stood at 22 nM. The Activity in assay [2] is 110%.
Take `CCC(C)NC(=O)NCCCc1ccccc1` (racemic): inhibition in assay [1] was half-maximal at 650 nM (IC50). The Activity in assay [2] is 102%.
For `C[C@@H](NC(=O)NCCCc1ccccc1)C1CCCCC1` the same measures were 302 nM and 103%.
`C[C@@H](NC(=O)NCCCc1ccccc1)c1cccc2ccccc12` registered an IC50 in assay [1] of 364 nM. The Activity in assay [2] was 98.7%.
For `C[C@H](NC(=O)NCCCc1ccccc1)c1ccccc1`, the concentration for half-maximal inhibition (IC50) in assay [1] was determined as 44 nM. Moreover, the Activity in assay [2] is 84.6%.
On to `CCCC(CCC)C(N)=O`, for which the Activity in assay [2] stood at 50.9%.
`C[C@H](NC(=O)NCCCc1ccccc1)C1CCCCC1` showed a half-maximal inhibitory concentration (IC50) in assay [1] of 182 nM. Further, the Activity in assay [2] came to 99.4%.
As for `CC[C@@H](NC(=O)NCCCc1ccccc1)c1ccccc1`, in assay [1], 4500 nM corresponded to half-maximal inhibition (IC50). Further, the Activity in assay [2] was found to be 103%.
Consider `O=C(NCCCc1ccccc1)N[C@@H](CO)c1ccccc1`, for which, in assay [1], the 50% inhibitory concentration (IC50) came out at 2740 nM. For the same compound, the Activity in assay [2] amounted to 102%.
In turn, `C[C@@H](NC(=O)NCCCc1ccc(S(N)(=O)=O)cc1)c1ccccc1` showed an IC50 in assay [1] of 2030 nM. In addition, the Activity in assay [2] was 101%.
For `O=C(NCCCc1ccccc1)N[C@@H]1CCCc2ccccc21` the same measures were 13 nM and 106%.
In assay [1], `C[C@H](NC(=O)NCCCc1ccccc1)c1cccc2ccccc12` gave an IC50 of 43 nM. Also, the Activity in assay [2] was 102%.
For `O=C(NCCCc1ccccc1)N[C@H](CO)c1ccccc1` the same measures were 20000 nM and 107%.
Turning to `C[C@H](NC(=O)NCCCc1ccc(S(N)(=O)=O)cc1)c1ccccc1`, half-maximal inhibition in assay [1] (IC50) was put at 22 nM. Further, in assay [2], the Activity stood at 99.9%.
For `O=C(NCCCc1ccccc1)NCc1ccccc1`, the midpoint of inhibition in assay [1], the IC50, lay at 3260 nM. In addition, the Activity in assay [2] came to 105%.
Turning to `CC[C@H](NC(=O)NCCCc1ccccc1)c1ccccc1`, the IC50 in assay [1] amounted to 36 nM. The Activity in assay [2] came out at 106%.
Regarding `O=C(NCCCc1ccccc1)N[C@H]1CCCc2ccccc21`, in assay [1], the 50% inhibitory concentration (IC50) was 13 nM. For the same compound, in assay [2], the Activity was found to be 106%.
The compound `C[C@@H](NC(=O)NCCCc1ccccc1)c1ccccc1` registered an IC50 in assay [1] of 1730 nM. The Activity in assay [2] worked out at 102%.
